# Screening data from PubChem.
# Sampled rows, rich in hits. Any-hit rate of the full collection: about 3.5%.
# PglD inh = C. jejuni PglD acetyltransferase inhibitors, primary screen, biochemical, DTNB colorimetric, single point. UDP-N-acetylbacillosamine N-acetyltransferase PglD (Campylobacter jejuni). purified PglD enzyme, DTNB colorimetric CoA detection. inhibition, % at 12.5 µM. 0.098% of 360,000 active. AID 602405, 2012; in the data active = inhibition above about 16%, passing the limit was not always enough; inconclusive = no clear call, values can overlap the other calls
# DENV2 CPE = inhibitors of DENV2 cytopathic effect, primary screen, cell-based, plate reader, single concentration | DENV2-infected cells, cytopathic effect rescue | CPE inhibition, % at 9.99 µM | 1.7% of 350,000 active; in the data active = CPE inhibition above about 20%, passing the limit was not always enough; inconclusive = no clear call, values can overlap the other calls; tested in BHK-21 cells;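 note: 0% = median of neutral control wells and 100% = median of positive control wells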
# Env fusion inh = inhibitors of HIV-1 Env-driven cell-cell fusion, primary screen, HeLa-JRFL effector, CEM21 target cells, luciferase; 1.1% of 360,000 active; AID 651610, 2012; inhibition, % at 12.3 µM;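 active = mean replicate inhibition score of at least 50 and every replicate individually at or above 50; inconclusive = only one of the two criteria met; inactive = mean below 50 and not all replicates reaching 50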;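 note: 0% = plate neutral controls and 100% = maraviroc near 300 nM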
# FN deposition inh = inhibitors of fibronectin matrix deposition, primary screen, AH1F cells, Alexa488-fibronectin fluorescence, plate reader | AH1F fibroblasts, overnight | inhibition, % at 12.6 µM | 0.086% of 350,000 active;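 active = mean inhibition across replicates of 30% or more, regardless of how many single replicates reach that level; inconclusive = mean under 30% yet at least half of replicates reach 30%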;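 note: positive control wells lacked labelled fibronectin entirely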
#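 test system = AH1F fibroblasts assembling fluorescent fibronectin matrix | quantity = 10000 AH1F cells per well | buffer or medium = DMEM plus 2% serum, read in PBS | doses = single dose, pinned | incubation = 1 h cell attachment, overnight exposure to compound and label | detection = fluorescence at 485 nm excitation, 525 nm emission | read-out basis = inhibition from reduced deposited-fibronectin fluorescence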
# Ecoli rRNA inh = reduced GFP signal of wild-type E. coli, primary screen, bacterial rRNA inhibitor project, GFP/RFP fluorescence, OD600, single point. AID 720706, 2013. 1.6% of 350,000 active. E. coli WT GFP vs humanized-ribosome RFP mutants, 24 h; active compounds read low; DMSO median 0, no signal -100. GFP signal change (wild-type ribosome), % (test concentration not listed);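 active = significant combined selectivity score with lowered wild-type GFP, culture density cut under 30%, mutant RFP and density less affected; inactive = any of these conditions unmet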
# PGC1a acetyl inh = inhibitors of PGC1a acetylation signal, primary screen, cell-based, U2OS, AlphaScreen, inhibitor mode; AlphaScreen anti-acetyl-lysine; with virally co-expressed GCN5 acetyltransferase; inhibition, % at 15.6 µM; 0.17% of 350,000 active;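 active = every replicate shows inhibition of at least 40%; inconclusive = mean inhibition at least 40% but some replicate below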;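 note: 0% = neutral control wells and 100% = positive control wells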
# * hit, by the source's call; u = inconclusive; x = not tested or not shown; ! = not active in a repeat; [ ] = remark or other dose.
SMILES,PglD inh,DENV2 CPE,Env fusion inh,FN deposition inh,Ecoli rRNA inh,PGC1a acetyl inh
CC(=O)C1CCCN(C(=O)c2ccc3oc(CCc4ccccc4)nc3c2)C1 (stereo not drawn),-6,1,-20,0,-10,16
Cc1ccc(N(C(=O)Cc2cccs2)C(C(=O)NC2CCCCC2)c2ccccn2)cc1C (stereo not drawn),x,x,82*,-2,x,x
CCCC#Cc1ccc2c(c1)O[C@@H](CN(C)C(=O)c1cnccn1)[C@H](C)CN([C@@H](C)CO)S2(=O)=O,1,-4,-5[16.7 µM],-12,1,-4
COc1cccc(-c2ccc([C@H]3[C@@H](CO)N4CCCCN(C(=O)c5ccc(F)cc5)C[C@H]34)cc2)c1,4,43*,x,x,-55,-22
CN(C)S(=O)(=O)c1cccc2c1C(=O)c1ccccc1C2=O,x,23*,x,-4,10,x
COc1ccc(C(O)c2nc(-c3cc(F)cc(F)c3)cs2)cc1 (stereo not drawn),6,-7,25,4,-9,x
O=C(C1CCC1)N1CC2(C1)[C@@H](c1ccccc1)[C@@H](CO)N2CC1CCCC1,x,x,x,x,-38,x
C[C@H](CO)N1C[C@H](C)[C@@H](CN(C)S(=O)(=O)c2cccc(F)c2)OCc2cn(nn2)CCCC1=O,4,55*!,-36,2,2,-3
COCC(=O)Nc1ccc2c(c1)[C@H]1C[C@H](CC(=O)N3CCOCC3)O[C@@H](CO)[C@H]1O2,-3,5,-10[16.7 µM],-8,6,0
CCCSc1ccc([C@@H]2[C@H]3C(=O)N(CC)C(=O)[C@H]3[C@]3(C(=O)OC)CCCN23)cc1OC,-1,102*,-13,1,3,x
COc1ccc(CN2C[C@H](O)COC[C@@H]3O[C@@H](CC(=O)NCc4ccccc4Cl)CC[C@H]32)cc1,6,-4,2[16.7 µM],7,-6,-12
CC1CCN(S(=O)(=O)c2ccc(NC(=O)Cc3ccc(S(=O)(=O)N4CCOCC4)s3)cc2)CC1,7,2,61*,-9,8,-9
Cc1c(C(=O)N2CCN(c3ccccc3F)CC2)oc2c1C(=O)CC(C)(C)C2,0,0,21,8,-3,-9
Cc1cc(N2CCN(C)CC2)n2nc(-c3ccc(Cl)cc3)nc2n1,x,35*,0,3,10,x
CCn1c(SCc2cccc(F)c2)nc2c(c1=O)SCC2,-2,2,24,-7,-35*,-15
COc1ccc(NC(=O)c2c3c(nc4ccccc24)CCN(Cc2ccccc2)C3)c(OC)c1,1,5,2,7,-1,-10
Fc1cccc(-c2cc3nc4c(c(NCc5ccco5)n3n2)CCCC4)c1,0,x,x,x,-32*,-12
Cc1ccc(-c2noc(CN(C(=O)c3ccc4c(c3)OCO4)C(C)C)n2)cc1,-4,0,1,4,3,12
Clc1ccc(CN2CCN(c3ncc(Cc4ccccc4)cn3)CC2)c(Cl)c1,x,0,24,13,-7,x
COc1cccc(CN2[C@@H]3CN(C(=O)c4ccncc4)c4ccccc4[C@@H]3[C@@H]2CO)c1,1,21*,x,x,-2,4
CN(C)CCCN(C(=O)CCOc1ccccc1)c1nc2ccc(F)cc2s1,-1,u,10,25,6,50*
O=S(=O)(c1ccc(Cl)cc1)N1CCC(O)(CN2CCN(Cc3ccccc3)CC2)CC1,x,0,1,-4,-20,-5
Cc1nnc(SCC(=O)N2CCC(c3noc4ccc(F)cc34)CC2)s1,6,0,x,x,-16,57*
